Series [1] relates to K562. Description: Growth inhibition in human K562 cells at 1 uM after 72 hrs by MTT assay. The settings on record: K562, 72 h, read-out: GI. It counts as functional.
The subject of series [2] is K562. Kind of series: Growth inhibition in human K562 cells at 3 uM after 72 hrs by MTT assay. As to conditions: K562, 72 h, read-out: GI. It counts as functional. (In general: Tetrazolium dyes change colour on reduction, which living cells bring about.)
Series [3] relates to K562. Description: Growth inhibition in doxorubicin-resistant human K562 cells overexpressing Pgp at 3 uM after 72 hrs by MTT assay. Type of series: functional. As to conditions: K562, 72 h, read-out: GI.
Series [4] deals with T1, ATP-dependent translocase ABCB1 (Homo sapiens, UniProt P08183). Description: Inhibition of P-glycoprotein-mediated multidrug resistance in human doxorubicin-resistant K562 cells assessed as drug level causing 50% increase in nuclear concentration of pirarubicin by spectrofluorimetry. As to conditions: read-out: INH. It counts as cell-based. In short, it runs like this:
(§1)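 Pirarubicin uptake was measured in doxorubicin-resistant K562/DOX cells, which overexpress only Pgp, by continuous spectrofluorometry (excitation 480 nm, emission 590 nm) after incubation. R is the fold increase in nuclear pirarubicin with inhibitor, from 0 (no inhibitor) to 1 (equal to sensitive cells). Rmax is the maximal attainable R. Reported concentrations are those giving R = 0.2 or R = 0.5.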

Series [5] has as its system K562. Description: Growth inhibition in doxorubicin-resistant human K562 cells overexpressing Pgp at 1 uM after 72 hrs by MTT assay. Type of series: functional. The settings on record: K562, 72 h, read-out: GI.
The target in series [6] is T1, ATP-dependent translocase ABCB1. Description: Inhibition of P-glycoprotein-mediated multidrug resistance in human doxorubicin-resistant K562 cells assessed as maximal increase in nuclear concentration of pirarubicin by spectrofluorimetry relative to sensitive K562 cells. Type of series: cell-based. In a few lines:
as §1

For series [7] the target is unchanged. Description: Inhibition of P-glycoprotein-mediated multidrug resistance in human doxorubicin-resistant K562 cells assessed as drug level causing 20% increase in nuclear concentration of pirarubicin by spectrofluorimetry. It counts as cell-based. In short, it runs like this: as §1

Where only a bound is given, the exact number is not on record here.

This note sets out measurements from ChEMBL document CHEMBL1154908, “Structure-activity relationships studies in a series of N,N-bis(alkanol)amine aryl esters as P-glycoprotein (Pgp) dependent multidrug resistance (MDR) inhibitors” (J Med Chem, 2010).

T1 sequence (P08183 whole entry): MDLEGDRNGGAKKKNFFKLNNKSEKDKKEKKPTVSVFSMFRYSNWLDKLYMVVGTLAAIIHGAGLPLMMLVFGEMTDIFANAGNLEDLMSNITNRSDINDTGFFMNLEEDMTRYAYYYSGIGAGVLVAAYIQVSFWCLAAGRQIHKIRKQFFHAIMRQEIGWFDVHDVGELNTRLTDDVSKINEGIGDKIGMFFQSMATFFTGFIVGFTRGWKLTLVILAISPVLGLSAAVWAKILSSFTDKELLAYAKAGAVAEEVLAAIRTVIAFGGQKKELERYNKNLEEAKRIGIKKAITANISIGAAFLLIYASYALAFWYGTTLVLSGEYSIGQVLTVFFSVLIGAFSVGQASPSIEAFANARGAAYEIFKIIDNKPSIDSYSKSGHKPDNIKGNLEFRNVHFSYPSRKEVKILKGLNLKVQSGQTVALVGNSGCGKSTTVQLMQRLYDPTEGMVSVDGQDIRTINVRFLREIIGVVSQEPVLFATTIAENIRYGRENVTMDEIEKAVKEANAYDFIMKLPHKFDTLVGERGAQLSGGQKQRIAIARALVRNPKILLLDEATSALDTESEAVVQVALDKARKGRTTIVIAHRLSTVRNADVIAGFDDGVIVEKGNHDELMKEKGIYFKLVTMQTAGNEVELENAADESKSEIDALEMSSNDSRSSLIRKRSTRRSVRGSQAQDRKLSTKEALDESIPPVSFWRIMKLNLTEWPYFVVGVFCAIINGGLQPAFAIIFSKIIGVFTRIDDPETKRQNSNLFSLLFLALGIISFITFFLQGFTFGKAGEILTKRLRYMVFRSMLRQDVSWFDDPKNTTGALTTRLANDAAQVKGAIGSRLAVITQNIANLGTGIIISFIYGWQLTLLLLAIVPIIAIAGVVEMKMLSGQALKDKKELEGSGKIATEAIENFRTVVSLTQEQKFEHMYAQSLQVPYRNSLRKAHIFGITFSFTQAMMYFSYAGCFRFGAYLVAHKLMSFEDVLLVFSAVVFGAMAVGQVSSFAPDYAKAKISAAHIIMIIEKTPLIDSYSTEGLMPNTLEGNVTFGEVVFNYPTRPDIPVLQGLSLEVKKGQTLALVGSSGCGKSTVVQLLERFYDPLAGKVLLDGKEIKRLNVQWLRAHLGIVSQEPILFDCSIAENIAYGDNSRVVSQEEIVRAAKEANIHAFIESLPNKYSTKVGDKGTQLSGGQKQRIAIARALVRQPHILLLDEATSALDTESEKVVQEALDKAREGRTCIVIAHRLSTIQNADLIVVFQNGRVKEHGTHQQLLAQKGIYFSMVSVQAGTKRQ

On to `COc1cc(/C=C/C(=O)OCCCN(C)CCCOC(=O)/C=C/c2ccc(-c3ccccc3)cc2)cc(OC)c1OC`, for which the inhibition of growth at 1 µM in series [1] and in series [5] was at most 10% in each case. Besides, the inhibition of growth at 3 µM in series [2] and in series [3] was at most 10% in each case. Moreover, in series [4], the IC50 stood at 240 nM. In addition, in series [6], the “fold change (FC)” value came out at 0.85.
With `COc1cc(/C=C/C(=O)OCCCCCN(C)CCCCCOC(=O)/C=C/c2ccc(-c3ccccc3)cc2)cc(OC)c1OC`, the INH in series [7] was found to be 0.36 µM. In series [6], the “fold change (FC)” value was 0.4.
In the case of `COc1ccc(/C=C/C(=O)OCCCN(C)CCCOC(=O)/C=C/c2cc(OC)c(OC)c(OC)c2)cc1OC`, the INH in series [7] is 1.4 µM. In addition, in series [6], the “fold change (FC)” value stood at 0.5.
For `COc1cc(/C=C/C(=O)OCCCN(C)CCCOC(=O)/C=C/c2c3ccccc3cc3ccccc23)cc(OC)c1OC`, in series [4], the IC50 is 250 nM. In addition, in series [6], the “fold change (FC)” value is on record as 0.93.
The corresponding values for `COc1cc(/C=C/C(=O)OCCCN(C)CCCOC(=O)c2ccc(-c3ccccc3)cc2)cc(OC)c1OC` are 220 nM and 0.77.
`COc1cc(/C=C/C(=O)OCCCCCN(C)CCCCCOC(=O)C=C(c2ccccc2)c2ccccc2)cc(OC)c1OC`: the INH in series [7] was 0.5 µM. Besides, in series [6], the “fold change (FC)” value came to 0.28.
Take `COc1ccc(CCN(C)CCCC(C#N)(c2ccc(OC)c(OC)c2)C(C)C)cc1OC` (centres undefined) [VERAPAMIL]: the inhibition of growth at 1 µM in series [1] and in series [5] was at most 10% throughout. Further, the inhibition of growth at 3 µM in series [2] and in series [3] was at most 10% throughout.
For the compound `COc1cc2c(cc1OC)CN(CCC(=O)OCCCN(C)CCCOC(=O)/C=C/c1cc(OC)c(OC)c(OC)c1)CC2`, the IC50 in series [4] amounted to 3700 nM. In addition, the “fold change (FC)” value in series [6] turned out to be 0.63.
In the case of `COc1ccc(/C=C/C(=O)OCCCN(C)CCCOC(=O)c2cc(OC)c(OC)c(OC)c2)cc1OC`, in series [7], the INH amounted to 0.7 µM. In addition, in series [6], the “fold change (FC)” value was 0.34.
For the compound `COc1ccc(/C=C/C(=O)OCCCN(C)CCCOC(=O)c2c3ccccc3c(Cl)c3ccccc23)cc1OC`, the IC50 in series [4] amounted to 410 nM. Moreover, the “fold change (FC)” value in series [6] is 0.98.
Consider `COc1ccc(/C=C/C(=O)OCCCN(C)CCCOC(=O)c2c3ccccc3cc3ccccc23)cc1OC`, for which the IC50 in series [4] was found to be 190 nM. For the same compound, the “fold change (FC)” value in series [6] stood at 0.57.
For `COc1ccc(C(C(=O)OCCCCCN(C)CCCCCOC(=O)/C=C/c2cc(OC)c(OC)c(OC)c2)c2ccc(OC)cc2)cc1`, the IC50 in series [4] amounted to 400 nM. The “fold change (FC)” value in series [6] worked out at 0.5.
In the case of `COc1ccc(/C=C/C(=O)OCCCCCN(C)CCCCCOC(=O)c2c3ccccc3cc3ccccc23)cc1OC`, the inhibition of growth at 1 µM in series [1] and in series [5] was at most 10% throughout. Further, the inhibition of growth at 3 µM in series [2] and in series [3] was at most 10% throughout. For the same compound, the IC50 in series [4] stood at 170 nM. The “fold change (FC)” value in series [6] turned out to be 1.
In the case of `COc1ccc(C(C(=O)OCCCN(C)CCCOC(=O)/C=C/c2cc(OC)c(OC)c(OC)c2)c2ccc(OC)cc2)cc1`, the inhibition of growth at 1 µM in series [1] and in series [5] was at most 10% throughout. The inhibition of growth at 3 µM in series [2] and in series [3] was at most 10% in each case. In addition, the IC50 in series [4] came out at 80 nM. For the same compound, in series [6], the “fold change (FC)” value was determined as 0.79.
For the compound `COc1ccc(C(C#N)(CCCNCc2c3ccccc3cc3ccccc23)C(C)C)cc1OC` (centres undefined), the IC50 in series [4] worked out at 50 nM. Also, in series [6], the “fold change (FC)” value amounted to 0.7.
For `COc1cc(/C=C/C(=O)OCCCN(C)CCCOC(=O)C=C(c2ccccc2)c2ccccc2)cc(OC)c1OC`, the values for the inhibition of growth at 1 µM in series [1] and in series [5] were 20% and at most 10%, respectively. In addition, the inhibition of growth at 3 µM in series [2] and in series [3] was 20% each time. For the same compound, the IC50 in series [4] came to 160 nM. For the same compound, in series [6], the “fold change (FC)” value is given as 0.66.
As for `COc1cc(/C=C/C(=O)OCCCN(C)CCCOC(=O)C(c2ccccc2)c2ccccc2)cc(OC)c1OC`, the inhibition of growth at 1 µM in series [1] and in series [5] was at most 10% each time. Further, the inhibition of growth at 3 µM in series [2] and in series [3] was at most 10% in each case. Moreover, the IC50 in series [4] was 260 nM. For the same compound, in series [6], the “fold change (FC)” value is 0.77.
Turning to `COc1ccc(/C=C/C(=O)OCCCCCN(C)CCCCCOC(=O)c2cc(OC)c(OC)c(OC)c2)cc1OC`, the IC50 in series [4] was 640 nM. Also, in series [6], the “fold change (FC)” value is reported as 0.7.
With `COc1cc(/C=C/C(=O)OCCCN(C)CCCOC(=O)CN2C(=O)C3C4c5ccccc5C(c5ccccc54)C3C2=O)cc(OC)c1OC` (centres undefined), the IC50 in series [4] was 230 nM. In addition, in series [6], the “fold change (FC)” value was 0.73.
The corresponding values for `COc1cc(/C=C/C(=O)OCCCNCCCOC(=O)/C=C/c2c3ccccc3cc3ccccc23)cc(OC)c1OC` are 800 nM and 0.92.
`COc1cc(/C=C/C(=O)OCCCN(C)CCCOC(=O)CCN2C(=O)C3C4c5ccccc5C(c5ccccc54)C3C2=O)cc(OC)c1OC` (centres undefined): the IC50 in series [4] turned out to be 390 nM. Besides, the “fold change (FC)” value in series [6] worked out at 0.63.
